Measured values taken from ChEMBL document CHEMBL1255570, “Click-chemistry-derived triazole ligands of arginine-glycine-aspartate (RGD) integrins with a broad capacity to inhibit adhesion of melanoma cells and both in vitro and in vivo angiogenesis” (J Med Chem, 2010).

What was measured:
Integrin alpha-V/beta-5 = Integrin alpha-V/beta-5 (Homo sapiens, UniProt P06756+P18084); assay: Displacement of [125I]echistatin from human integrin alphaVbeta5; format: protein-complex assay
How it was run: (§1)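 Solid-phase competition binding to αvβ3 and αvβ5 purified from human placenta. Receptors coated overnight at 4 °C (αvβ3 at 500 ng/mL, αvβ5 at 1000 ng/mL) in Tris pH 7.4 buffer with Ca2+, Mg2+ and Mn2+, then blocked with 1% BSA. [125I]echistatin used at 0.05 nM (αvβ3) or 0.1 nM (αvβ5) against test compound from 100 μM to 0.01 nM. Incubation 3 h at room temperature, in triplicate. Nonspecific binding defined with 1 μM unlabeled echistatin. IC50 taken as 50% inhibition of radioligand binding.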

Integrin alpha-V/beta-3 = Integrin alpha-V/beta-3 (Homo sapiens, UniProt P05106+P06756); assay: Displacement of [125I]echistatin from human integrin alphaVbeta3; format: protein-complex assay; how it was run: as §1
Sequence of Integrin alpha-V/beta-3 (P05106 27-788 limits assumed): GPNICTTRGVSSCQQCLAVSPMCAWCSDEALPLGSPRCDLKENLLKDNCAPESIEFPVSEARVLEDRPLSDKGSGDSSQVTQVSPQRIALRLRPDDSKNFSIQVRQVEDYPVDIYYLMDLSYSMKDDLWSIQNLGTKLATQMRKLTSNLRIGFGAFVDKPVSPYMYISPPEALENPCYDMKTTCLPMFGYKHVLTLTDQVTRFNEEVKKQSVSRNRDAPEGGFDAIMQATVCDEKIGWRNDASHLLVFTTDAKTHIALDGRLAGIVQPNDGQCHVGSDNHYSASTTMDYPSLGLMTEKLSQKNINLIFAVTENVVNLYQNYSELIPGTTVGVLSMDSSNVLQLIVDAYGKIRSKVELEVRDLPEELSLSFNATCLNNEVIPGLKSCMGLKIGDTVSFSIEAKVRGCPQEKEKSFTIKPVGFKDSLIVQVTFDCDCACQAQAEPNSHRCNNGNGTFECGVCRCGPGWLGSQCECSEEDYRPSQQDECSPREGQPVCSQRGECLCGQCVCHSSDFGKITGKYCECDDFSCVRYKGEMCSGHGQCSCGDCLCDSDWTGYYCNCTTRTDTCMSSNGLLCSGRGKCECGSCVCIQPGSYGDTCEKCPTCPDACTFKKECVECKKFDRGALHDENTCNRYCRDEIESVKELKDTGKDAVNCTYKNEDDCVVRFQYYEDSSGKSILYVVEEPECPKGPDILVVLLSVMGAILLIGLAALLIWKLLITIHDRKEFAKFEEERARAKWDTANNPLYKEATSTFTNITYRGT
Sequence of Integrin alpha-V/beta-3 (P06756 31-889 limits assumed): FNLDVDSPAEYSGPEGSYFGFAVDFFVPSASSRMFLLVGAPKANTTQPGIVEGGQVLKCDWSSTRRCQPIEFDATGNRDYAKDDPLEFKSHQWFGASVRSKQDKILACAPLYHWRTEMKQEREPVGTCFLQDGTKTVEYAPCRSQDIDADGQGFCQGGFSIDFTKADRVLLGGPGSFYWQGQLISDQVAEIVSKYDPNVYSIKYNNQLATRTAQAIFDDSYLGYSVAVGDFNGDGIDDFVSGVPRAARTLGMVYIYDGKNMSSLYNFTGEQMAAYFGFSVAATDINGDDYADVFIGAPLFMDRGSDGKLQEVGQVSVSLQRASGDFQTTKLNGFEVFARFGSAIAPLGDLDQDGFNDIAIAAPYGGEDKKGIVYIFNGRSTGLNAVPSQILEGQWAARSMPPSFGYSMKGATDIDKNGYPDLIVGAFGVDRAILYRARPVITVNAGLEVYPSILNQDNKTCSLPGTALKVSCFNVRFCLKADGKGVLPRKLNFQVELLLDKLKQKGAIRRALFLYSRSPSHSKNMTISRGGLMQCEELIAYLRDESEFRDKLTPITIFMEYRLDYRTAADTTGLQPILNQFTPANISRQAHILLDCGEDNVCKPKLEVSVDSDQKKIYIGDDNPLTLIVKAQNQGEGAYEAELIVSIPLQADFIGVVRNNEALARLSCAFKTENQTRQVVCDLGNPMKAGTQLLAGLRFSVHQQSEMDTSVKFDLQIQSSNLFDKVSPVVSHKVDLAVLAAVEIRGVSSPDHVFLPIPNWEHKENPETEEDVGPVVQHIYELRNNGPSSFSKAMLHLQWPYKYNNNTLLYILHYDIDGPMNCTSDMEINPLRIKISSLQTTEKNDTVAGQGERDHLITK
Sequence of Integrin alpha-V/beta-3 (P06756 891-1048 limits assumed): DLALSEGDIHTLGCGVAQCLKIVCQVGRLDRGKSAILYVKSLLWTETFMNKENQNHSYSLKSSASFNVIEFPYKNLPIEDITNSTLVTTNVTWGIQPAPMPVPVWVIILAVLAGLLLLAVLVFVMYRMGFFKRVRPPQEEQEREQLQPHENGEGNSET

Sequence of Integrin alpha-V/beta-5 (P06756 31-889 limits assumed): as the sequence (P06756 31-889 limits assumed) above
Sequence of Integrin alpha-V/beta-5 (P06756 891-1048 limits assumed): as the sequence (P06756 891-1048 limits assumed) above
Sequence of Integrin alpha-V/beta-5 (P18084 24-799 limits assumed): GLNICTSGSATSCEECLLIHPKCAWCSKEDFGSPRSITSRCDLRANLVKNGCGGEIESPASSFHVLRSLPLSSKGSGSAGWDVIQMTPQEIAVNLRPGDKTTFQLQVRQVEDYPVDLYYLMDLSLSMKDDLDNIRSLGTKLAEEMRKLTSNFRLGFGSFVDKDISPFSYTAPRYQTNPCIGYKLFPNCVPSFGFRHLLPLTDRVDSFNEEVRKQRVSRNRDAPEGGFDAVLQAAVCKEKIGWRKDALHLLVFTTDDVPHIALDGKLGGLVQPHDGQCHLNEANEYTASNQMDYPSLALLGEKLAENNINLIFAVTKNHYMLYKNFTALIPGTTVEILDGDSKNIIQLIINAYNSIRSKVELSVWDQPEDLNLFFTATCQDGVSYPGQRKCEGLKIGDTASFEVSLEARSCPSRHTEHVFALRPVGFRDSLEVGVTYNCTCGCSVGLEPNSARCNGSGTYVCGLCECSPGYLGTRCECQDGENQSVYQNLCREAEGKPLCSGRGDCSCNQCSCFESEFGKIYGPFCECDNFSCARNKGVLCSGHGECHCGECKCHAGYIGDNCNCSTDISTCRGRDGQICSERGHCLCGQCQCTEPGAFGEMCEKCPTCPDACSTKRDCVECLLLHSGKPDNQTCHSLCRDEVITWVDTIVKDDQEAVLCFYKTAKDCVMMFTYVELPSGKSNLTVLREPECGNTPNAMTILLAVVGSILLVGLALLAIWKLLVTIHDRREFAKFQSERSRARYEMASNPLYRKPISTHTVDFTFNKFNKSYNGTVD

Compound | IC50 (Integrin alpha-V/beta-5) [µM] | IC50 (Integrin alpha-V/beta-3) [µM]
N=C(N)N1CCN(CCc2cn(CC(=O)N(CC(=O)O)c3ccccc3)nn2)CC1 | > 10 | > 10
N=C(N)NCCc1cn(CC(=O)N(CC(=O)O)c2ccccc2)nn1 | > 10 | > 10
NC(N)=NCc1cn(CC(=O)N(CC(=O)O)c2ccccc2)nn1 | > 10 | > 10
NC(N)=NCCCc1cn(CC(=O)N(CC(=O)O)c2ccccc2)nn1 | > 10 | > 10
